Here are results for twelve molecules from ChEMBL document CHEMBL1140332, “Design, synthesis, and enzymatic evaluation of N1-acyloxyalkyl- and N1-oxazolidin-2,4-dion-5-yl-substituted beta-lactams as novel inhibitors of human leukocyte elastase” (J Med Chem, 2005).

Assay [1] deals with T1, Neutrophil elastase (Homo sapiens) (UniProt P08246).
T1 sequence (whole entry): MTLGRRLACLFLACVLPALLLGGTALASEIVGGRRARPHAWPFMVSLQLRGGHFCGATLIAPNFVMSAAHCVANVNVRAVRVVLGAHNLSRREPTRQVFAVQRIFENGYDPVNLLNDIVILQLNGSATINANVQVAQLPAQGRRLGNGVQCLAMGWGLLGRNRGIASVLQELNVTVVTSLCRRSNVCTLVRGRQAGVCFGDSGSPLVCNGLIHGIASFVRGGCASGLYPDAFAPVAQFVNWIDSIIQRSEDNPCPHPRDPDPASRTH
The assay can be described thus: Second order rate constant for inhibition of Human leukocyte elastase (major diastereomeric pair of enantiomer). The method in brief: (§1)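 Human leukocyte elastase (20 μM stock in pH 5.0 acetate buffer) incubated with inhibitor added from DMSO stock in 0.1 M HEPES pH 7.2, 25 °C. Aliquots withdrawn at intervals are diluted into HEPES containing MeO-Suc-Ala-Ala-Pro-Val-p-NA, and initial rates are followed at 410 nm over 60 s against control incubations. k_obs comes from plots of v/v0 versus time (Kitz–Wilson incubation method).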

The target in assay [2] is T1, Neutrophil elastase (Homo sapiens). The assay can be described thus: Second order rate constant for inhibition of Human leukocyte elastase (minor diastereomeric pair of enantiomer); NI=no inhibition. The procedure, abridged:
as §1

For assay [3] the target is unchanged. The assay can be described thus: Second order rate constant for inhibition of Human leukocyte elastase (minor diastereomeric pair of enantiomer). The procedure, abridged: as §1
For assay [4] the target is unchanged. Description: Second order rate constant for inhibition of Human leukocyte elastase (major diastereomeric 2 pairs of enantiomer). The procedure, abridged: as §1

Calls of active or inactive are those of the source. The calls are words filed in the database; no cut-off is given here.

Take `CCOC(=O)C(OC(=O)NC(=O)[n+]1ccccc1C(=O)OC)N1C(=O)C(CC)(CC)C1S(=O)(=O)c1ccccc1` (stereo unspecified): the k obs / 1 in assay [1] is 26.6 1/M 1/s. Also, the “k obs / 1” value in assay [2] was “inactive”.
Turning to `CCC1(CC)C(=O)N(COC(=O)Nc2ccc(OC)cc2)C1S(=O)(=O)c1ccccc1` (stereo unspecified), the k obs / 1 in assay [1] is 100 1/M 1/s.
Turning to `CCC1(CC)C(=O)N(C2OC(=O)N(C(=O)[n+]3ccc(OC)cc3)C2=O)C1S(=O)(=O)c1ccccc1` (stereo unspecified), the values for the k obs / 1 in assay [1] and in assay [3] were 43.2 1/M 1/s and 49.7 1/M 1/s, respectively.
In the case of `CCOC(=O)C(OC(=O)NCc1ccccc1)N1C(=O)C(CC)(CC)C1Oc1ccccc1` (stereo unspecified), the k obs / 1 in assay [1] is 38.2 1/M 1/s.
In the case of `CCC1(CC)C(=O)N(C2OC(=O)N(Cc3ccccc3)C2=O)C1S(=O)(=O)c1ccccc1` (stereo unspecified), the results for the k obs / 1 in assay [1] and in assay [3] were 68.5 1/M 1/s and 51 1/M 1/s, respectively.
For `CCOC(=O)C(OC(=O)c1ccc(OC)cc1)N1C(=O)C(CC)(CC)C1Sc1nc2ccccc2o1` (stereo unspecified), in assay [1], the k obs / 1 is 12.9 1/M 1/s.
Regarding `CCOC(=O)C(OC(=O)c1ccc(OC)cc1)N1CC(CC)(CC)C1=O` (stereo unspecified), the k obs / 1 in assay [1] was 10.7 1/M 1/s.
Same read-out and setting: to `CCC1(CC)C(=O)N(C(=O)NCc2ccccc2)C1Oc1ccc(C(=O)O)cc1` (stereo unspecified) belongs 1500 1/M 1/s; to `CCC1(CC)CN(C2OC(=O)N(Cc3ccccc3)C2=O)C1=O` (stereo unspecified), 23.9 1/M 1/s.
As to `CCOC(=O)C(OC(=O)c1ccc(OC)cc1)N1C(=O)C(CC)(CC)C1S(=O)(=O)c1ccccc1` (stereo unspecified), the k obs / 1 in assay [4] was 24.4 1/M 1/s.
Same read-out and setting: as for `CCC1(CC)C(=O)N(C2OC(=O)N(c3ccc(C)cc3)C2=O)C1Sc1nc2ccccc2o1` (stereo unspecified), the figure is 80 1/M 1/s.
As for `CCC1(CC)C(=O)N(C2OC(=O)N(Cc3ccccc3)C2=O)C1Oc1ccccc1` (stereo unspecified), the values for the k obs / 1 in assay [1] and in assay [3] were 115 1/M 1/s and 144 1/M 1/s, respectively.
